The record followed here is ChEMBL document CHEMBL4152319, “5-Hydroxypyrido[2,3-b]pyrazin-6(5H)-one derivatives as novel dual inhibitors of HIV-1 reverse transcriptase-associated ribonuclease H and integrase” (Eur J Med Chem, 2018).

pEC50, pIC50: −log10 of the molar value.

As usually defined, the pIC50 is the IC50 on a negative log10 scale, so that one unit is a factor of ten. By pEC50 is commonly meant the EC50 on a negative log10 scale, so that one unit is a factor of ten. For orientation: CC50 means the concentration that lowers cell viability or growth by half.

Data set [1] has as its target Human immunodeficiency virus type 1 reverse transcriptase (Human immunodeficiency virus 1, UniProt Q72547). Kind of data set: Inhibition of HIV-1 BH10 reverse transcriptase RNase H activity expressed in Escherichia coli using [32P]-labeled template primer 31Trna/21P as substrate pretreated for 5 mins followed by substrate addition by polyacrylamide gel electrophoresis method. In a few lines:
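Wild-type HIV-1 BH10 RT (20-40 nM) was preincubated with compound for 5 min at 37 °C in 50 mM Tris-HCl pH 8.0, 50 mM NaCl, 5 mM MgCl2, 5% DMSO. Reaction was started with 25 nM 5'-32P-labeled 31Trna/21P and run 20 s at 37 °C. Cleavage products were resolved on denaturing PAGE and quantified by phosphorimaging. IC50 came from dose-response curves over 0.2-100 μM.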

The test system of data set [2] is Human immunodeficiency virus 1. Kind of data set: Selectivity ratio of IC50 for HIV-1 BH10 reverse transcriptase RNase H activity to IC50 for recombinant HIV1 integrase strand transfer activity. In short, it runs like this: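 Ratio of RNase H IC50 to IN IC50. The RNase H IC50 came from the gel-based cleavage assay. The IN IC50 came from an ELISA strand-transfer assay: biotinylated LTR U5 donor DNA on streptavidin plates, full-length recombinant IN added, compound for 5 min at room temperature, then target DNA for 30 min at 37 °C. Products were detected with HRP antibody, TMB and A450.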

Data set [3] has as its target Human immunodeficiency virus type 1 integrase (Human immunodeficiency virus 1, UniProt Q7ZJM1). Kind of data set: Inhibition of recombinant HIV1 integrase strand transfer activity using biotin-labeled double-stranded HIV-1 LTR U5 donor DNA substrate pretreated for 5 mins followed by substrate addition and measured after 30 mins by ELISA.
In data set [4] the test system is Human immunodeficiency virus 1. Kind of data set: Antiviral activity against Human immunodeficiency virus 1 3B infected in MT4 cells assessed as protection against virus-induced cytopathic effect measured 5 days post infection by MTT assay. In kind it is functional, organism-based. The note with it: MT4, 120 h. In short, it runs like this: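 MT-4 cells resuspended at 6×10^5 cells/mL, infected with HIV-1 IIIB at 100-300 CCID50. Serial five-fold compound dilutions were run in triplicate wells. Viability was read by MTT reduction at 540 and 690 nm five days after infection, using the median OD of two or three wells. EC50 is the concentration giving 50% protection from viral cytopathicity.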
A general note: Damage to the host cells serves as the signal in cytopathic effect assays.

Data set [5] is described as follows: Cytotoxicity against human MT4 cells after 5 days by MTT assay. In kind it is cell-based. In a few lines:
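Mock-infected MT-4 cells at 6×10^5 cells/mL were set up in triplicate wells alongside the infected series, with serial five-fold compound dilutions. Viability was measured by MTT at 540 and 690 nm after five days, using the median OD of two or three wells. CC50 is the concentration reducing viability of mock-infected cells by 50%.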
(In general: Tetrazolium dyes change colour on reduction, which living cells bring about.)

Chain of Human immunodeficiency virus type 1 integrase (Q7ZJM1 whole entry): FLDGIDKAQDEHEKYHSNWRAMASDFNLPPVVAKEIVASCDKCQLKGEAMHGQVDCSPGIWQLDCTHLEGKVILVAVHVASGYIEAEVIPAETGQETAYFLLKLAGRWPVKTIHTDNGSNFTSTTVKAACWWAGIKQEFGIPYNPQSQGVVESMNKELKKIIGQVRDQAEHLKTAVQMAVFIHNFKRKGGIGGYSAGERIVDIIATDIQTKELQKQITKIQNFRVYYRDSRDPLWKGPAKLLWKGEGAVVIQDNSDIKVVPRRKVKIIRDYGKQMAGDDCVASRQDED

Turning to `CC(C)c1ccc(O)c(=O)c(O)c1` [BETA-THUJAPLICINOL], the negative logarithm of the IC50 (pIC50) in data set [1] was 5.60.

Take `COC(=O)c1c(Nc2ccc3ccccc3c2)c2nccnc2n(O)c1=O`: the Ratio IC50 in data set [2] came out at 0.76. For the same compound, the pIC50 in data set [1] is 5.29; in data set [3], 5.17. In addition, the pEC50 in data set [4] was < 5.15. The compound further registered a 50% cytotoxic concentration (CC50) at 120 h in data set [5] of 7.15 µM.

Consider `COC(=O)c1c(Nc2cccc(-c3ccc(C#N)cc3)c2)c2nccnc2n(O)c1=O`, for which the Ratio IC50 in data set [2] is 0.24. In addition, the values for the negative-log IC50 (pIC50) in data set [1] and in data set [3] were 5.25 and 4.64, respectively. Besides, in data set [4], the pEC50 is < 5.92. Also, the CC50 at 120 h in data set [5] amounted to 1.19 µM.

Consider `COC(=O)c1c(Nc2cccc(-c3cccc(C#N)c3)c2)c2nccnc2n(O)c1=O`, for which the Ratio IC50 in data set [2] is 16.1. For the same compound, the pIC50 in data set [1] was 5.40; in data set [3], 6.60. Besides, the pEC50 in data set [4] was < 5.94. The compound also yielded a CC50 at 120 h in data set [5] of 1.16 µM.

As to `COC(=O)c1c(Nc2ccc(-c3cccc(C#N)c3)cc2)c2nccnc2n(O)c1=O`, the pIC50 in data set [1] is 4.88; in data set [3], < 4.60. Moreover, the pEC50 in data set [4] was < 5.25. The same compound displayed a CC50 at 120 h in data set [5] of 5.68 µM.

For `COC(=O)c1c(Nc2ccc(-c3ccccc3)cc2)c2nccnc2n(O)c1=O`, the pIC50 in data set [1] was 5.28; in data set [3], < 4.60. The pEC50 in data set [4] is < 5.15. The same compound had a CC50 at 120 h in data set [5] of 7 µM.

For `COC(=O)c1c(Nc2cccc(-c3cncnc3)c2)c2nccnc2n(O)c1=O`, the Ratio IC50 in data set [2] was 0.17. Moreover, the pIC50 is 5.73 in data set [1] and 4.96 in data set [3]. Also, in data set [4], the pEC50 was < 5.23. This compound also came in with a CC50 at 120 h in data set [5] of 5.89 µM.

As to `Cc1nnc(C(=O)NC(C)(C)c2nc(C(=O)NCc3ccc(F)cc3)c(O)c(=O)n2C)o1`, the pEC50 in data set [4] was 7.93. The CC50 at 120 h in data set [5] is > 56.2 µM.

Regarding `COC(=O)c1c(Nc2ccc(-c3ccc(OC)c(OC)c3)cc2)c2nccnc2n(O)c1=O`, the results for the pIC50 in data set [1] and in data set [3] were 5.23 and < 4.60, respectively. Also, the pEC50 in data set [4] is < 5.83. In data set [5], half-maximal cytotoxicity (CC50 at 120 h) was put at 1.47 µM.

As for `COC(=O)c1c(Nc2cccc3ccccc23)c2nccnc2n(O)c1=O`, the pIC50 was 5.37 in data set [1] and < 4.60 in data set [3]. For the same compound, in data set [4], the pEC50 is < 5.86. The CC50 at 120 h in data set [5] amounted to 1.38 µM.

For `COC(=O)c1c(Nc2ccc(-c3ccc(C#N)cc3)cc2)c2nccnc2n(O)c1=O`, the Ratio IC50 in data set [2] turned out to be 1.5. The pIC50 was 5.75 in data set [1] and 5.93 in data set [3]. The pEC50 in data set [4] was < 6.47. This compound displayed a CC50 at 120 h in data set [5] of 0.34 µM.

For `COC(=O)c1c(Nc2ccc(-c3cncnc3)cc2)c2nccnc2n(O)c1=O`, in data set [2], the Ratio IC50 came out at 2.17. Further, the values for the pIC50 in data set [1] and in data set [3] were 5.49 and 5.83, respectively. The pEC50 in data set [4] was < 5.09. Further, it took 8.04 µM to reach half-maximal cytotoxicity in data set [5] (CC50 at 120 h).

As for `COC(=O)c1c(Nc2cccc(-c3ccc(OC)c(OC)c3)c2)c2nccnc2n(O)c1=O`, in data set [2], the Ratio IC50 stood at 21.4. Besides, the pIC50 was 5.33 in data set [1] and 6.66 in data set [3]. For the same compound, the negative-log EC50 (pEC50) in data set [4] is < 5.88. In addition, the CC50 at 120 h in data set [5] amounted to 1.32 µM.
